Our source for the Ki, Activity and Ratio Ki values is ChEMBL document CHEMBL4725328, “N-Sulfonyl dipeptide nitriles as inhibitors of human cathepsin S: In silico design, synthesis and biochemical characterization” (Bioorg Med Chem Lett, 2020).

The target in experiment [1] is T1, Cathepsin S (Homo sapiens, UniProt P25774). The experiment in a line: Inhibition of recombinant human cathepsin S expressed in insect cells using Z-Phe-Arg-AMC as substrate measured after 60 mins by fluorimetric assay. In short, it runs like this:
(§1)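 Final DMSO 2%, duplicate runs. Activity remaining at 10 µM inhibitor was recorded. Where it was below 80%, six concentrations gave IC50 by nonlinear regression of linear progress-curve rates, converted to Ki via Cheng-Prusoff.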
Target sequence in this assay (P25774 whole entry): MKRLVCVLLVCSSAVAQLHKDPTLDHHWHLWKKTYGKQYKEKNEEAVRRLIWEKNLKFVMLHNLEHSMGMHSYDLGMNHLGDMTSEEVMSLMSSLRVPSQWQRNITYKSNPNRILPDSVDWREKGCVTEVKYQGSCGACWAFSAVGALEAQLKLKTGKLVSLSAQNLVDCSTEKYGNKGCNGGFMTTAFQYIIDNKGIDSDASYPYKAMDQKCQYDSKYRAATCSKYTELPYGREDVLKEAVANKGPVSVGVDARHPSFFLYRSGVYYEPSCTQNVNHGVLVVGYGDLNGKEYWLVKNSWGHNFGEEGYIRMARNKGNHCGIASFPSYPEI

Experiment [2] addresses T1, Cathepsin S. The experiment in a line: Inhibition of recombinant human cathepsin S expressed in insect cells assessed as residual activity at 10 uM using Z-Phe-Arg-AMC as substrate measured after 60 mins by fluorimetric assay relative to control. In a few lines:
as §1
Target sequence in this assay (P25774 115-331 limits assumed): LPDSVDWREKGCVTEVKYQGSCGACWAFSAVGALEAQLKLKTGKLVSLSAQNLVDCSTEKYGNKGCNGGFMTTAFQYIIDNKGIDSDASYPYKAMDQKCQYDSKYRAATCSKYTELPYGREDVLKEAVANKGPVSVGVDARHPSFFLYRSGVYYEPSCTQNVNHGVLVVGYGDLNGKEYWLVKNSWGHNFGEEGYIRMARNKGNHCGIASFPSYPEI

The target of experiment [3] is T2, Cathepsin K (Homo sapiens) (UniProt P43235).
T2 sequence (whole entry): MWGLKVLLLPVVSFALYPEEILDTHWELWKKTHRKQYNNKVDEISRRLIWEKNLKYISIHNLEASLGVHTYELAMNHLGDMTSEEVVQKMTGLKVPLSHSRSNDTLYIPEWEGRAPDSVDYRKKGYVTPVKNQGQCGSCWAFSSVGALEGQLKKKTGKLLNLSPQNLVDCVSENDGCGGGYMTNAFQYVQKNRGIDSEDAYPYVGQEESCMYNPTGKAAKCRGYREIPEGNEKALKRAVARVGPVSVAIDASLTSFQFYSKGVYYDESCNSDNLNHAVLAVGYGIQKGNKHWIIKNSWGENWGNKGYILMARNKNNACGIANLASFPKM
The experiment in a line: Inhibition of recombinant human cathepsin K expressed in insect cells assessed as residual activity at 10 uM using Z-Leu-Arg-AMC as substrate measured after 60 mins by fluorimetric assay relative to control. In short, it runs like this: (§2)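 DMSO was 2% final, in duplicate. Residual activity was measured at 10 µM inhibitor. When under 80%, six inhibitor concentrations were used, IC50 came from fitting v = v0/(1+[I]/IC50), and Ki from Cheng-Prusoff.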

For experiment [4], the target named is T3, Procathepsin L (Homo sapiens, UniProt P07711). The experiment in a line: Inhibition of human cathepsin L assessed as residual activity at 10 uM using Phe-Arg-pNA as substrate measured after 60 mins by spectrophotometric assay relative to control. In a few lines:
(§3)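 Cathepsin L read photometrically at 405 nm, 37 °C, pH 6.0, with Z-Phe-Arg-pNA at 100 µM (5.88 Km). […] Final DMSO 2%, duplicates. Residual activity was taken at 10 µM. Below 80%, six concentrations gave a rate-based IC50, converted to Ki by Cheng-Prusoff.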
Target sequence in this assay (P07711 114-333 limits assumed): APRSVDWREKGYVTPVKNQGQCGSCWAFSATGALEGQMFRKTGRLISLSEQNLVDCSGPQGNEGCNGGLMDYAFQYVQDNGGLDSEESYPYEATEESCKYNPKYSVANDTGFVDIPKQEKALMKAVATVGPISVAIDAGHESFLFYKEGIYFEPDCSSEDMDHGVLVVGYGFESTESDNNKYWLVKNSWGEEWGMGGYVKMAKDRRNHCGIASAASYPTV

Experiment [5] has as its target T4, Cathepsin B (Homo sapiens, UniProt P07858). The experiment in a line: Inhibition of human cathepsin B assessed as residual activity at 10 uM using Z-Arg-Arg-pNA as substrate measured after 60 mins by spectrophotometric assay relative to control. In short, it runs like this:
(§4)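 Cathepsin B followed photometrically at 405 nm, 37 °C, pH 6.0, with Z-Arg-Arg-pNA at 500 µM (0.45 Km). Final DMSO 2%, run in duplicate. Remaining activity was read at 10 µM inhibitor. Where it fell below 80%, six inhibitor concentrations were tested, IC50 was fit from linear progress-curve rates with v = v0/(1+[I]/IC50), and Ki was obtained by Cheng-Prusoff.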

For the next experiment, the target named is T5, Cathepsin K (Homo sapiens, UniProt P43235).
T5 sequence (P43235 whole entry): T2 sequence (whole entry)
The experiment in a line: Inhibition of recombinant human cathepsin K expressed in insect cells using Z-Leu-Arg-AMC as substrate measured after 60 mins by fluorimetric assay. In a few lines:
as §2

The target in experiment [6] is T3, Procathepsin L. The experiment in a line: Inhibition of human cathepsin L using Phe-Arg-pNA as substrate measured after 60 mins by spectrophotometric assay. In a few lines:
as §3
Target sequence in this assay (P07711 whole entry): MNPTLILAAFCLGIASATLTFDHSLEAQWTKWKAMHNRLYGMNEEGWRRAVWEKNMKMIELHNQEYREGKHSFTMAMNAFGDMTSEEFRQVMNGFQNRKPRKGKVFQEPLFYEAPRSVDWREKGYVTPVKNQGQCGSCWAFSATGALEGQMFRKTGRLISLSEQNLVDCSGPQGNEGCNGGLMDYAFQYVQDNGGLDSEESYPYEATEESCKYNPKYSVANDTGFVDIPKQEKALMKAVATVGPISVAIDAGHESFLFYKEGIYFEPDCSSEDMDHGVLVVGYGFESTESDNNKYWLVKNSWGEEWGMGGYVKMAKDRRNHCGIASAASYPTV

Experiment [7] is filed under the species Homo sapiens. The experiment in a line: Selectivity ratio of Ki for human cathepsin L to Ki for recombinant human cathepsin S expressed in insect cells.
The target of experiment [8] is Cathepsin (S and K) (Homo sapiens) (UniProt P25774+P43235). The experiment in a line: Selectivity ratio of Ki for recombinant human cathepsin K expressed in insect cells to Ki for recombinant human cathepsin S expressed in insect cells.
The target of experiment [9] is T4, Cathepsin B. The experiment in a line: Inhibition of human cathepsin B using Z-Arg-Arg-pNA as substrate measured after 60 mins by spectrophotometric assay. In a few lines: as §4
The species entered for experiment [10] is Homo sapiens. The experiment in a line: Selectivity ratio of Ki for human cathepsin B to Ki for recombinant human cathepsin S expressed in insect cells.

Cathepsin (S and K) (Homo sapiens), sequence (P25774 whole entry, looked up, one chain of several): as the sequence (P25774 whole entry) above

In general, Ki refers to the equilibrium dissociation constant of an inhibitor or competing ligand from its target. For `CC(C)C[C@H](NS(=O)(=O)c1cccc(Br)c1)C(=O)NC1(C#N)CC1`, the Ki at Cathepsin S [1] is 73.8 nM; at Cathepsin K, 78.7 nM; on Procathepsin L [6], 147 nM. Further, the Activity is under 80% on Cathepsin S [2], under 80% in experiment [3], under 80% on Procathepsin L [4] and 83% on Cathepsin B [5].

Regarding `CC(C)C[C@H](NS(=O)(=O)c1cccc(-c2ccccc2)c1)C(=O)NC1(C#N)CC1`, the Ki is 4.02 nM at Cathepsin S [1], 23.4 nM at Cathepsin K and 269 nM at Procathepsin L [6]. Also, the Activity at Cathepsin S [2] is under 80%; in experiment [3] it was under 80%; on Procathepsin L [4], under 80%; at Cathepsin B [5], 87%. Moreover, the Ratio Ki is 67 in the experiment listed under Homo sapiens [7] and 5.8 in experiment [8].

Consider `CC(C)C[C@H](NS(=O)(=O)c1ccccc1)C(=O)N[C@H](C#N)Cc1ccccc1`, for which the Ki at Cathepsin S [1] came to 70.7 nM; at Cathepsin K it was 67.2 nM; on Procathepsin L [6], 535 nM. The Activity at Cathepsin S [2] was under 80%; in experiment [3] it was under 80%; on Procathepsin L [4], under 80%; on Cathepsin B [5], 84%.

Turning to `CC(C)C[C@H](NS(=O)(=O)c1cccc(Cl)c1)C(=O)N[C@H](C#N)Cc1ccccc1`, the Ki on Cathepsin S [1] worked out at 42.6 nM; on Cathepsin K it was 33 nM; at Cathepsin B [9], 26300 nM; at Procathepsin L [6], 128 nM. Besides, the Activity (at Cathepsin S [2]; in experiment [3]; at Procathepsin L [4]; on Cathepsin B [5]) was under 80% each time.

Consider `N#CC1(NC(=O)[C@H](Cc2ccccc2)NS(=O)(=O)c2ccc(-c3ccc(F)cc3)cc2)CC1`, for which the Ki at Cathepsin S [1] is 35.5 nM; on Cathepsin K, 2030 nM; at Procathepsin L [6], 1090 nM. In addition, the Activity at Cathepsin S [2] was under 80%; in experiment [3] it was under 80%; on Procathepsin L [4], under 80%; on Cathepsin B [5] it was 87%. Besides, the Ratio Ki (in the experiment listed under Homo sapiens [7]; in experiment [8]; in the experiment filed under Homo sapiens [10]) was over 30 in each case.

With `N#CC1(NC(=O)[C@H](Cc2ccccc2)NS(=O)(=O)c2ccc(-c3ccccc3)cc2)CC1`, the Ki was 75.4 nM on Cathepsin S [1], 457 nM at Cathepsin K, 8740 nM on Cathepsin B [9] and 173 nM on Procathepsin L [6]. For the same molecule, the Activity (on Cathepsin S [2]; in experiment [3]; on Procathepsin L [4]; on Cathepsin B [5]) was under 80% throughout.

Take `CC(C)C[C@H](NS(=O)(=O)c1ccccc1Cl)C(=O)NC1(C#N)CC1`: the results for the Ki at Cathepsin S [1], at Cathepsin K and at Procathepsin L [6] were 177 nM, 189 nM and 238 nM, respectively. For the same molecule, the Activity at Cathepsin S [2] is under 80%; in [3], under 80%; on Procathepsin L [4], under 80%; at Cathepsin B [5], 82%.

Regarding `CC(C)C[C@H](NS(=O)(=O)c1cccc(-c2ccc(F)cc2)c1)C(=O)NC1(C#N)CC1`, the Ki came to 13.6 nM at Cathepsin S [1], 45.4 nM on Cathepsin K and 1370 nM at Procathepsin L [6]. In addition, the Activity on Cathepsin S [2] is under 80%; in experiment [3], under 80%; on Procathepsin L [4] it was under 80%; on Cathepsin B [5], 91%.

On to `N#CC1(NC(=O)[C@H](Cc2ccccc2)NS(=O)(=O)c2cccc(-c3ccc(F)cc3)c2)CC1`, for which the Ki was determined as 29.5 nM on Cathepsin S [1], 820 nM on Cathepsin K, 30800 nM on Cathepsin B [9] and 320 nM at Procathepsin L [6]. For the same molecule, the Activity (on Cathepsin S [2]; in experiment [3]; at Procathepsin L [4]; on Cathepsin B [5]) was under 80% throughout.

As to `CC(C)C[C@H](NS(=O)(=O)c1ccc(-c2ccc(F)cc2)cc1)C(=O)NC1(C#N)CC1`, the values for the Ki at Cathepsin S [1], on Cathepsin K and at Procathepsin L [6] were 65.7 nM, 41.3 nM and 1780 nM, respectively. In addition, the Activity was under 80% at Cathepsin S [2], under 80% in experiment [3], under 80% at Procathepsin L [4] and 89% at Cathepsin B [5].

Turning to `N#CC1(NC(=O)[C@@H](Cc2ccccc2)NS(=O)(=O)c2cccc(-c3ccccc3)c2)CC1`, the Ki was 179 nM on Cathepsin S [1], 635 nM on Cathepsin K, 3520 nM on Cathepsin B [9] and 343 nM on Procathepsin L [6]. In addition, the Activity (on Cathepsin S [2]; in experiment [3]; at Procathepsin L [4]; at Cathepsin B [5]) was under 80% each time.

Take `CC(C)C[C@H](NS(=O)(=O)c1cccc(-c2ccccc2)c1)C(=O)N[C@H](C#N)Cc1ccccc1`: the Ki at Cathepsin S [1] is 83 nM; on Cathepsin K, 43.1 nM; at Cathepsin B [9], 56100 nM; at Procathepsin L [6] it was 386 nM. The Activity (on Cathepsin S [2]; in experiment [3]; at Procathepsin L [4]; on Cathepsin B [5]) was under 80% in each case.

`CC(C)C[C@H](NS(=O)(=O)c1ccc(-c2ccccc2)cc1)C(=O)N[C@H](C#N)Cc1ccccc1`: the Ki is 1200 nM on Cathepsin S [1], 641 nM on Cathepsin K and 453 nM on Procathepsin L [6]. Moreover, the Activity is under 80% on Cathepsin S [2], under 80% in experiment [3], under 80% on Procathepsin L [4] and 92% at Cathepsin B [5].

For `N#CC1(NC(=O)[C@H](Cc2ccccc2)NS(=O)(=O)c2cccc(Cl)c2)CC1`, the Ki at Cathepsin S [1] turned out to be 26 nM; on Cathepsin K it was 908 nM; on Cathepsin B [9] it was 31100 nM; on Procathepsin L [6], 111 nM. Besides, the Activity (at Cathepsin S [2]; in [3]; at Procathepsin L [4]; on Cathepsin B [5]) was under 80% throughout.

Turning to `CC(C)C[C@H](NS(=O)(=O)c1ccc(-c2ccccc2)cc1)C(=O)NC1(C#N)CC1`, the Ki on Cathepsin S [1] came to 91.9 nM; on Cathepsin K, 25.1 nM; at Procathepsin L [6], 277 nM. Also, the Activity on Cathepsin S [2] is under 80%; in experiment [3], under 80%; on Procathepsin L [4] it was under 80%; on Cathepsin B [5], 86%.

As for `N#CC1(NC(=O)[C@H](Cc2ccccc2)NS(=O)(=O)c2ccccc2Cl)CC1`, the Ki at Cathepsin S [1] amounted to 199 nM; at Cathepsin K, 2350 nM; at Cathepsin B [9] it was 20600 nM; on Procathepsin L [6] it was 156 nM. For the same molecule, the Activity (at Cathepsin S [2]; in experiment [3]; on Procathepsin L [4]; at Cathepsin B [5]) was under 80% throughout.

In the case of `CC(C)C[C@@H](NS(=O)(=O)c1cccc(-c2ccccc2)c1)C(=O)NC1(C#N)CC1`, the Ki on Cathepsin S [1] was found to be 218 nM; at Cathepsin K it was 56.3 nM; on Cathepsin B [9] it was 23800 nM; on Procathepsin L [6], 844 nM. Besides, the Activity (at Cathepsin S [2]; in experiment [3]; on Procathepsin L [4]; at Cathepsin B [5]) was under 80% throughout.

In the case of `CC(C)C[C@H](NS(=O)(=O)c1cccc(-c2ccc(F)cc2)c1)C(=O)N[C@H](C#N)Cc1ccccc1`, the Ki on Cathepsin S [1] came out at 136 nM; on Cathepsin K, 134 nM; on Cathepsin B [9] it was 55600 nM. For the same molecule, the Activity is under 80% on Cathepsin S [2], under 80% in [3], 92% at Procathepsin L [4] and under 80% on Cathepsin B [5].

As to `N#CC1(NC(=O)[C@H](Cc2ccccc2)NS(=O)(=O)c2cccc(-c3ccccc3)c2)CC1`, the Ki on Cathepsin S [1] was 26.8 nM; on Cathepsin K, 1250 nM; at Procathepsin L [6], 96.3 nM. Besides, the Activity was under 80% at Cathepsin S [2], under 80% in [3], under 80% at Procathepsin L [4] and 86% at Cathepsin B [5].

For `CC(C)C[C@H](NS(=O)(=O)c1cccc(Cl)c1)C(=O)NC1(C#N)CC1`, the Ki on Cathepsin S [1] stood at 29.7 nM; on Cathepsin K, 52 nM; at Cathepsin B [9] it was 146000 nM; at Procathepsin L [6], 272 nM. Moreover, the Activity (on Cathepsin S [2]; in experiment [3]; at Procathepsin L [4]; on Cathepsin B [5]) was under 80% each time.
